Laboratory results published in ChEMBL document CHEMBL3600355, “The importance of the 6- and 7-positions of tetrahydroisoquinolines as selective antagonists for the orexin 1 receptor” (Bioorg Med Chem, 2015).
The source made the active and inactive calls. The calls are words filed in the database; no cut-off is given here.

The molecules below were run against T1, Orexin receptor type 2 (Homo sapiens) (UniProt O43614) (assay: Antagonist activity at human OX2 receptor expressed in CHO-RD-HGA16 cells assessed as inhibition of orexin-A-induced calcium mobilization at 10 uM preincubated for 15 mins followed by orexin-A addition measured every 1.52 secs over 60 secs by calcium 5 dye-based fluorescence assay relative to control).
T1 sequence (whole entry): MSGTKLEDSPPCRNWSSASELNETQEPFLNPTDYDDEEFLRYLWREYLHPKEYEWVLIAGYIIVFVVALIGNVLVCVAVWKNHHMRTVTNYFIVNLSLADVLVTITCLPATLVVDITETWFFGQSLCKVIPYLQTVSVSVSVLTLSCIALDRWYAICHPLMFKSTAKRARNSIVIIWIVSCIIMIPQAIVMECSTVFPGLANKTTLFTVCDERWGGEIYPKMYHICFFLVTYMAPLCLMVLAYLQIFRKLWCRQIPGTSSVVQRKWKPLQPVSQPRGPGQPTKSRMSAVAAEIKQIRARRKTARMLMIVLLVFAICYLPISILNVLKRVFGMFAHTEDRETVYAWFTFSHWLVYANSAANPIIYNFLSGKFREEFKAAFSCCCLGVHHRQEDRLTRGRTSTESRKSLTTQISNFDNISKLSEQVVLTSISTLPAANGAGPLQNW
Format: functional, cell-based
Procedure, shortened: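 OX2 stable CHO-RD-HGA16 cells, Calcium 5 dye-loaded, were pre-incubated 15 min at 37°C with compound at 10 μM before orexin A addition. Calcium fluorescence was read every 1.52 s for 60 s and percent inhibition of the orexin A response recorded.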

SMILES | inhibition [%]
COc1ccc(CC2c3ccc(OS(=O)(=O)c4ccccc4)cc3CCN2CC(=O)NCc2ccccc2)cc1OC (stereo unspecified) | < 50
COc1ccc(CCNc2ccc3c(c2)CCN(CC(=O)NCc2ccccc2)C3Cc2ccc(OC)c(OC)c2)cc1OC (stereo unspecified) | < 50
CCOc1ccc2c(c1)C(Cc1ccc(OC)c(OC)c1)N(CC(=O)NCc1ccccc1)CC2 (stereo unspecified) | < 50
COc1ccc(CC2c3cc(OC(C)C)ccc3CCN2CC(=O)NCc2ccccc2)cc1OC (stereo unspecified) | < 50
CCOC(=O)CCCCCCNc1ccc2c(c1)CCN(CC(=O)NCc1ccccc1)C2Cc1ccc(OC)c(OC)c1 (stereo unspecified) | < 50
COc1ccc(CC2c3ccc(NS(C)(=O)=O)cc3CCN2CC(=O)NCc2ccccc2)cc1OC (stereo unspecified) | < 50
COc1ccc(CC2c3ccc(N4CCCC4)cc3CCN2CC(=O)NCc2ccccc2)cc1OC (stereo unspecified) | < 50
COc1ccc(CC2c3ccc(NCc4ccccc4)cc3CCN2CC(=O)NCc2ccccc2)cc1OC (stereo unspecified) | < 50
COc1ccc(CC2c3ccc(NCCN4CCCCC4)cc3CCN2CC(=O)NCc2ccccc2)cc1OC (stereo unspecified) | < 50
COc1ccc(CC2c3ccc(NCCCCOc4ccccc4)cc3CCN2CC(=O)NCc2ccccc2)cc1OC (stereo unspecified) | < 50
CCCN(CCC)c1ccc2c(c1)CCN(CC(=O)NCc1ccccc1)C2Cc1ccc(OC)c(OC)c1 (stereo unspecified) | < 50
COc1ccc(CC2c3ccc(NC(C)=O)cc3CCN2CC(=O)NCc2ccccc2)cc1OC (stereo unspecified) | < 50
CCCOc1ccc2c(c1)CCN(CC(=O)NCc1ccccc1)C2Cc1ccc(OC)c(OC)c1 (stereo unspecified) | < 50
COc1ccc(CC2c3ccc(NCc4cccnc4)cc3CCN2CC(=O)NCc2ccccc2)cc1OC (stereo unspecified) | < 50
CCCCOc1ccc2c(c1)C(Cc1ccc(OC)c(OC)c1)N(CC(=O)NCc1ccccc1)CC2 (stereo unspecified) | < 50
COc1ccc(CC2c3ccc(NCCCC(=O)OC(C)(C)C)cc3CCN2CC(=O)NCc2ccccc2)cc1OC (stereo unspecified) | < 50
COc1ccc(CC2c3ccc(NCc4ccncc4)cc3CCN2CC(=O)NCc2ccccc2)cc1OC (stereo unspecified) | < 50
CCOC(=O)C(C)Nc1ccc2c(c1)CCN(CC(=O)NCc1ccccc1)C2Cc1ccc(OC)c(OC)c1 (stereo unspecified) | < 50
COc1ccc(CC2c3ccc(OCc4ccccc4)cc3CCN2CC(=O)NCc2ccccc2)cc1OC (stereo unspecified) | < 50
CCCCCCNc1ccc2c(c1)CCN(CC(=O)NCc1ccccc1)C2Cc1ccc(OC)c(OC)c1 (stereo unspecified) | < 50
CCOC(=O)CCNc1ccc2c(c1)CCN(CC(=O)NCc1ccccc1)C2Cc1ccc(OC)c(OC)c1 (stereo unspecified) | < 50
CCCCCN(C)c1ccc2c(c1)CCN(CC(=O)NCc1ccccc1)C2Cc1ccc(OC)c(OC)c1 (stereo unspecified) | < 50
COc1ccc(CC2c3ccc(NCC4CC4)cc3CCN2CC(=O)NCc2ccccc2)cc1OC (stereo unspecified) | < 50

What follows are molecules tested against T2, Orexin/Hypocretin receptor type 1 (Homo sapiens) (UniProt O43613) (assay: Competitive antagonist activity at human OX1 receptor expressed in CHO-RD-HGA16 cells assessed as inhibition of orexin-A-induced calcium mobilization preincubated for 1 hr followed by orexin-A addition measured every 1.52 secs over 60 secs by calcium 5 dye-based fluorescence assay).
T2 sequence (whole entry): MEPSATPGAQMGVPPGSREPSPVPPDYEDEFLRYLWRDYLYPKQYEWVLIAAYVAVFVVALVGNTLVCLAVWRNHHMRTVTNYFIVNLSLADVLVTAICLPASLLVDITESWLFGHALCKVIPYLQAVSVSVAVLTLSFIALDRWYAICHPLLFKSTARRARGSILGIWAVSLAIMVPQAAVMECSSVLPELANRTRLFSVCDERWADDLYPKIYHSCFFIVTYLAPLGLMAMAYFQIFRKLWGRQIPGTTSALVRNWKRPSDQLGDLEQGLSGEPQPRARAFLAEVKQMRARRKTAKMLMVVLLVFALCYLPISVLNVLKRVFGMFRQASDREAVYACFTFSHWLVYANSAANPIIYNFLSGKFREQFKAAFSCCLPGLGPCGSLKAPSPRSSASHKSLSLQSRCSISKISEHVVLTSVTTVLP
Format: functional, cell-based
Procedure, shortened: (§1)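 Curve-shift assay in human OX1 CHO-RD-HGA16 cells, with antagonist–receptor pre-incubation lengthened to 45 min or 1 hr before orexin A addition. Calcium 5 fluorescence was monitored, and each point is a composite of at least three experiments in duplicate.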

SMILES | inhibition | Ke(app) [nM]
COc1ccc(CCNc2ccc3c(c2)CCN(CC(=O)NCc2ccccc2)C3Cc2ccc(OC)c(OC)c2)cc1OC (stereo unspecified) | Active | 
COc1ccc(CC2c3ccc(NCCCC(=O)OC(C)(C)C)cc3CCN2CC(=O)NCc2ccccc2)cc1OC (stereo unspecified) |  | 1010

The molecules below were run against T2, Orexin/Hypocretin receptor type 1 (Homo sapiens) (assay: Competitive antagonist activity at human OX1 receptor expressed in CHO-RD-HGA16 cells assessed as inhibition of orexin-A-induced calcium mobilization preincubated for 45 mins followed by orexin-A addition measured every 1.52 secs over 60 secs by calcium 5 dye-based fluorescence assay).
Format: functional, cell-based
Procedure, shortened: as §1

SMILES | Ke(app) [nM] | inhibition
COc1ccc(CCNc2ccc3c(c2)CCN(CC(=O)NCc2ccccc2)C3Cc2ccc(OC)c(OC)c2)cc1OC (stereo unspecified) | 2180 | 
COc1ccc(CC2c3ccc(NCCCC(=O)OC(C)(C)C)cc3CCN2CC(=O)NCc2ccccc2)cc1OC (stereo unspecified) |  | Active

Species on record: Homo sapiens
Test: Selectivity for human OX1 receptor over human OX2 receptor

SMILES | Ratio Ke
CCOc1ccc2c(c1)C(Cc1ccc(OC)c(OC)c1)N(CC(=O)NCc1ccccc1)CC2 (stereo unspecified) | 268
COc1ccc(CC2c3cc(OC(C)C)ccc3CCN2CC(=O)NCc2ccccc2)cc1OC (stereo unspecified) | 201

Each molecule was assayed against T2, Orexin/Hypocretin receptor type 1 (Homo sapiens) (assay: Insurmountable antagonist activity at human OX1 receptor expressed in CHO-RD-HGA16 cells assessed as inhibition of orexin-A-induced calcium mobilization preincubated for 15 mins followed by orexin-A addition measured every 1.52 secs over 60 secs by calcium 5 dye-based fluorescence assay).
Format: functional, cell-based
Procedure, shortened: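 Human OX1 or OX2 stable CHO-RD-HGA16 cells were dye-loaded with Calcium 5, then given a single compound concentration for 15 min at 37°C. Orexin A serial dilutions were added at 19 s and fluorescence read every 1.52 s over 60 s. Orexin A EC50 curves were run with and without compound and fitted to a three-parameter logistic. Apparent Ke was taken from the right-shift; three independent experiments in duplicate, N=2 where Ke >10 μM.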

SMILES | inhibition
COc1ccc(CCNc2ccc3c(c2)CCN(CC(=O)NCc2ccccc2)C3Cc2ccc(OC)c(OC)c2)cc1OC (stereo unspecified) | Active
COc1ccc(CC2c3ccc(NCCCC(=O)OC(C)(C)C)cc3CCN2CC(=O)NCc2ccccc2)cc1OC (stereo unspecified) | Active

The molecules below were run against T2, Orexin/Hypocretin receptor type 1 (Homo sapiens) (assay: Competitive antagonist activity at human OX1 receptor expressed in CHO-RD-HGA16 cells assessed as inhibition of orexin-A-induced calcium mobilization compound treated simultaneous with orexin-A by fluorescence assay).
Format: functional, cell-based
Procedure, shortened: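 Antagonist and orexin A were added simultaneously to Calcium 5-loaded human OX1 CHO-RD-HGA16 cells, with calcium mobilization curve-shift measured. Data are composites of at least three experiments in duplicate.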

SMILES | inhibition
COc1ccc(CCNc2ccc3c(c2)CCN(CC(=O)NCc2ccccc2)C3Cc2ccc(OC)c(OC)c2)cc1OC (stereo unspecified) | Active
COc1ccc(CC2c3ccc(NCCCC(=O)OC(C)(C)C)cc3CCN2CC(=O)NCc2ccccc2)cc1OC (stereo unspecified) | Active

These molecules were tested against T2, Orexin/Hypocretin receptor type 1 (Homo sapiens) (assay: Agonist activity at human OX1 receptor expressed in CHO-RD-HGA16 cells assessed as induction of calcium mobilization at 10 uM measured every 1.52 secs over 60 secs by calcium 5 dye-based fluorescence assay).
Format: functional, cell-based
Procedure, shortened: (§2)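 Stable CHO-RD-HGA16 lines overexpressing human OX1 or OX2, plated overnight at 25,000 cells/well, 37°C, 5% CO2. Loaded 45 min with Calcium 5 dye in HBSS/20 mM HEPES/2.5 mM probenecid, pH 7.4. Compound tested alone at 10 μM; fluorescence (ex 485/em 525 nm) read every 1.52 s for 60 s.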

SMILES | Activity
CCOc1ccc2c(c1)C(Cc1ccc(OC)c(OC)c1)N(CC(=O)NCc1ccccc1)CC2 (stereo unspecified) | inactive
COc1ccc(CC2c3cc(OC(C)C)ccc3CCN2CC(=O)NCc2ccccc2)cc1OC (stereo unspecified) | inactive
CCCCOc1ccc2c(c1)C(Cc1ccc(OC)c(OC)c1)N(CC(=O)NCc1ccccc1)CC2 (stereo unspecified) | inactive
CCOC(=O)CCNc1ccc2c(c1)CCN(CC(=O)NCc1ccccc1)C2Cc1ccc(OC)c(OC)c1 (stereo unspecified) | inactive

What follows are molecules tested against T1, Orexin receptor type 2 (Homo sapiens) (assay: Agonist activity at human OX2 receptor expressed in CHO-RD-HGA16 cells assessed as induction of calcium mobilization at 10 uM measured every 1.52 secs over 60 secs by calcium 5 dye-based fluorescence assay).
Format: functional, cell-based
Procedure, shortened: as §2

SMILES | Activity
CCOc1ccc2c(c1)C(Cc1ccc(OC)c(OC)c1)N(CC(=O)NCc1ccccc1)CC2 (stereo unspecified) | inactive
COc1ccc(CC2c3cc(OC(C)C)ccc3CCN2CC(=O)NCc2ccccc2)cc1OC (stereo unspecified) | inactive
CCCCOc1ccc2c(c1)C(Cc1ccc(OC)c(OC)c1)N(CC(=O)NCc1ccccc1)CC2 (stereo unspecified) | inactive
CCOC(=O)CCNc1ccc2c(c1)CCN(CC(=O)NCc1ccccc1)C2Cc1ccc(OC)c(OC)c1 (stereo unspecified) | inactive
